Laboratory results: ChEMBL document CHEMBL4715843, “NO-releasing STAT3 inhibitors suppress BRAF-mutant melanoma growth” (Eur J Med Chem, 2020)
Activity calls are given as the source filed them. The rule behind the calls is not given here.

Experiments:
IGROV-1 = test: Anticancer activity against human IGROV-1 cells assessed as cell growth inhibition at 10 uM measured after 48 hrs by SRB assay relative to control; type: functional; conditions: read-out: GI
Summary of the method: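 NCI 60-cell-line screen. Cells in RPMI with 5% FBS were plated at 5,000–40,000 cells/well by doubling time and preincubated 24 h at 37 °C. Compound was added at a single 10 µM for 48 h, then cells were fixed with cold TCA (10% final) and stained with 0.4% SRB. Absorbance at 515 nm gave percent growth versus untreated control and time-zero cells.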

[1] = target: T1, Signal transducer and activator of transcription 3 (Homo sapiens, UniProt P40763); test: Displacement of FAM-labeled 5-GpYLPQTV-NH2 from recombinant GST-tagged STAT3 (unknown origin) preincubated for 30 mins followed by FAM-labeled 5-GpYLPQTV-NH2 addition and measured after 30 mins by fluorescence assay; conditions: for inhibition: time 60.0 min
Summary of the method: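 GST-STAT3 (2 µM) was bound to GST beads for 1 h at 4 °C in PBS with 0.1% β-mercaptoethanol, then washed. Bead slurry was incubated with compound dilutions (2.25% DMSO, duplicate) and FAM-GpYLPQTV-NH2 peptide. Resin was washed by vacuum filtration and fluorescence read at ex 485/em 535 nm. % displacement was set against the no-compound signal; two independent experiments.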

[2] = target: Signal transducer and activator of transcription 5A (Homo sapiens) (UniProt P42229); test: Inhibition of STAT5 phosphorylation at Y694 residues in human A-375 cells at 50 uM after 20 hrs by Western blotting analysis; type: cell-based
Summary of the method: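 A375 cells exposed to a dose range of inhibitor for 20 h (overnight), up to 50 µM; lysates immunoblotted for phospho-STAT1 Y701, phospho-STAT5 Y694 and phospho-STAT6 Y641, with actin and/or vinculin as loading controls.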

[3] = target: T1, Signal transducer and activator of transcription 3; test: Inhibition of IRDY 700 oligonucleotide binding to STAT3 in human A-375 cell nuclear extract measured after overnight incubation by electrophoretic mobility shift assay; conditions: dose 10-25 µM
Summary of the method: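 A375 cells were treated overnight with inhibitor doses or DMSO in full RPMI. Nuclear extracts were prepared by low-salt lysis followed by high-salt extraction, with protease and phosphatase inhibitors. EMSA used 5 µg extract per reaction with IRDye 700 STAT3 consensus oligo; competitor and mutant oligos served as controls, and a STAT3-immunoprecipitated extract was included.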

A-375 [4] = test: Inhibition of colony formation in human A-375 cells measured over 10 days by crystal violet staining based assay; type: functional, cell-based; conditions: dose 0.1-10 µM, time 10.0 day
Summary of the method: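 A375 cells seeded at 2500/well in RPMI with 5% FBS, settled overnight, then given a dose series and grown 14 days (10 days in the results text). Fixed in 4% paraformaldehyde for 15 min, stained with 0.2% crystal violet in 20% methanol for 10 min, washed and imaged. Experiment run twice.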

[5] = Antiproliferative activity against human SB-590885-sensitive 451Lu cells assessed as reduction in cell viability measured after 48 hrs by MTS assay; type: functional
Summary of the method: (§1)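 Melanoma lines were grown in RPMI-1640 with Glutamax at 37 °C and 5% CO2. The resistant 451 Lu-R and MEL 1617-R sublines were maintained with 1 µM PLX4720. Cells were incubated with vehicle or inhibitor over a dose range, and viability was read by MTS assay in triplicate.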

A-375 [6] = test: Cell cycle arrest in human A-375 cells assessed as increase in accumulation at G1-phase measured after 24 hrs by […]; type: functional, cell-based; conditions: dose 10-25 µM
A-375 [7] = test: Cell cycle arrest in human A-375 cells assessed as accumulation at G2-phase at 10 uM measured after 24 hrs by […] (reference value: 9.14 to 10.5%); type: functional
A-375 [8] = test: Cell cycle arrest in human A-375 cells assessed as accumulation at G1-phase at 25 uM measured after 24 hrs by […] (reference value: 55.5 to 56.2%); type: functional
A-375 [9] = test: Cell cycle arrest in human A-375 cells assessed as accumulation at S-phase at 25 uM measured after 24 hrs by […] (reference value: 33.6 to 33.7%); type: functional
A-375 [10] = test: Cell cycle arrest in human A-375 cells assessed as accumulation at G2-phase at 25 uM measured after 24 hrs by […] (reference value: 9.14 to 10.5%); type: functional
A-375 [11] = test: Up regulation of p27kip1 expression in human A-375 cells measured after 24 hrs by Western blot analysis; type: functional, cell-based; conditions: dose 5-50 µM
Summary of the method: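 A375 cells treated overnight (same as cell-cycle treatment, 24 h) with different doses, then lysed and immunoblotted for p27kip1, PAX3 and Cyclin D1.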

A-375 [12] = test: Down regulation of cyclin D1 expression in human A-375 cells measured after 24 hrs by Western blot analysis; type: functional, cell-based; conditions: dose 5-50 µM
Summary of the method: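 A375 cells were treated for one night with a dose range of inhibitor, lysed, and Cyclin D1 was detected by western blot.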

[13] = target: T1, Signal transducer and activator of transcription 3; test: Inhibition of STAT3 phosphorylation at Y705 residue in human SB-590885-sensitive 451Lu cells measured after 12 hrs by Western blot analysis; conditions: dose 10-25 µM
Summary of the method: (§2)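 451 Lu and MEL 1617 pairs, sensitive and resistant; resistant lines maintained in RPMI with 1 µM PLX4720. Treated with 10 and 25 µM for 12 h versus DMSO. Lysates (60 µg protein, 10% SDS-PAGE) immunoblotted for Ser727- and Tyr705-phospho-STAT3, total STAT3, total PAX3, with actin.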

[14] = target: T1, Signal transducer and activator of transcription 3; test: Inhibition of STAT3 in human SB-590885-sensitive 451Lu cells assessed as reduction in PAX3 expression measured after 12 hrs by Western blot analysis; conditions: dose 10-25 µM; summary of the method: as §2
[15] = target: T1, Signal transducer and activator of transcription 3; test: Inhibition of STAT3 phosphorylation at S727 residue in human SB-590885-resistant MEL1617 cells at 10 to 25 uM measured after 12 hrs by Western blot analysis; type: cell-based; conditions: dose 10-25 µM; summary of the method: as §2
[16] = target: T1, Signal transducer and activator of transcription 3; test: Inhibition of STAT3 phosphorylation at Y705 residue in human SB-590885-sensitive MEL1617 cells at 10 to 25 uM measured after 12 hrs by Western blot analysis; type: cell-based; conditions: dose 10-25 µM; summary of the method: as §2
[17] = target: T1, Signal transducer and activator of transcription 3; test: Inhibition of STAT3 phosphorylation at S727 residue in human SB-590885-sensitive MEL1617 cells at 10 to 25 uM measured after 12 hrs by Western blot analysis; type: cell-based; conditions: dose 10-25 µM; summary of the method: as §2
[18] = target: T1, Signal transducer and activator of transcription 3; test: Inhibition of STAT3 in human SB-590885-sensitive MEL1617 cells assessed as reduction in PAX3 expression at 10 to 25 uM measured after 12 hrs by Western blot analysis; type: cell-based; conditions: dose 10-25 µM; summary of the method: as §2
[19] = target: T1, Signal transducer and activator of transcription 3; test: Inhibition of STAT3 in human SB-590885-resistant 451Lu cells assessed as reduction in STAT3 transcriptional activity measured after 12 hrs by Dual-luciferase reporter gene assay
Summary of the method: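 Cells co-transfected with inducible STAT3-responsive firefly luciferase and constitutive Renilla luciferase constructs (40:1) using Lipofectamine 3000. After 48 h, dose series in DMSO vehicle applied for 12 h, followed by dual-luciferase readout. Firefly signal normalized to Renilla and compared with untreated cells. Run in triplicate; IC50 taken from dose–response curves.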

[20] = Antiproliferative activity against human SB-590885-resistant 451Lu cells assessed as reduction in cell viability measured after 48 hrs by MTS assay; type: functional; conditions: Homo sapiens, 451Lu, 48 h; read-out: IC50; summary of the method: as §1

T1 sequence (P40763 whole entry): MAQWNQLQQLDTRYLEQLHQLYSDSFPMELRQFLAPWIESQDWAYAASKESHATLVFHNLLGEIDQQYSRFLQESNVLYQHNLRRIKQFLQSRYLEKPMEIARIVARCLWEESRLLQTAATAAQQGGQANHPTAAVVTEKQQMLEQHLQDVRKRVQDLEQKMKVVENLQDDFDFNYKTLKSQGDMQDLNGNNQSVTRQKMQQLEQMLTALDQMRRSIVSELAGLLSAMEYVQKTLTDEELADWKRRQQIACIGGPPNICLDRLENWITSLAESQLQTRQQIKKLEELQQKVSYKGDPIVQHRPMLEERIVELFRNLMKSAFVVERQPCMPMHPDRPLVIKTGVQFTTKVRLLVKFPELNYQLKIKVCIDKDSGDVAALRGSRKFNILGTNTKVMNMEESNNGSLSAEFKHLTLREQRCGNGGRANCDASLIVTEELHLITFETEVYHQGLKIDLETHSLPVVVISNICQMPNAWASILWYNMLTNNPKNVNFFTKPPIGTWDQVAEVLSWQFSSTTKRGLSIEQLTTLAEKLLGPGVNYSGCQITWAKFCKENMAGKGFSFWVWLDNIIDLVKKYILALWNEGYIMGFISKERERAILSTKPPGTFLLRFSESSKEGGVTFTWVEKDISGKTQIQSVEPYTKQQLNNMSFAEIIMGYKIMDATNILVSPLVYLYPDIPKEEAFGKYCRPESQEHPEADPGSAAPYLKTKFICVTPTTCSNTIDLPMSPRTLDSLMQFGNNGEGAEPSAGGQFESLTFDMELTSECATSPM
Signal transducer and activator of transcription 5A (Homo sapiens), sequence (P42229 whole entry): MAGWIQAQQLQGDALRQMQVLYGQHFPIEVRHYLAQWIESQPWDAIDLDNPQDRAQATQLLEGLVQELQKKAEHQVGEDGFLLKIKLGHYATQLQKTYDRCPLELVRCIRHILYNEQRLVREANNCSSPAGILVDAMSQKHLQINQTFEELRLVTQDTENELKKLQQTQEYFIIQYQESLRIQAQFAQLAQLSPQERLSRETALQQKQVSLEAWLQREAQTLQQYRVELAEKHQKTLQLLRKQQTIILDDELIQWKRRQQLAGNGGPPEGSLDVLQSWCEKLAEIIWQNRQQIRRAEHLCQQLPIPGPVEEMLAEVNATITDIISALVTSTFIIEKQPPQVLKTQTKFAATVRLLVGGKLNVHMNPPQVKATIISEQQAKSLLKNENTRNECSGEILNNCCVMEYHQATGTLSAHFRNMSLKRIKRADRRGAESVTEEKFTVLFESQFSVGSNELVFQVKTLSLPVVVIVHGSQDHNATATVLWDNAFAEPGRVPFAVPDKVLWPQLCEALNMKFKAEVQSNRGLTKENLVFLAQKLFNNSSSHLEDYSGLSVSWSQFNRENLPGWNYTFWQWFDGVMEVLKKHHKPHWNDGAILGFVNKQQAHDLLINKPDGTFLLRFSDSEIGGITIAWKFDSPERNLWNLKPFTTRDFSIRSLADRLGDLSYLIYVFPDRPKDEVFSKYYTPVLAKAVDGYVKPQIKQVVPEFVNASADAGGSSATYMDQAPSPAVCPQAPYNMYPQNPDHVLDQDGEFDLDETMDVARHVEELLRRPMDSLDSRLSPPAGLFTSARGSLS

Row | IC50 [1] [µM] | inhibition [1] | inhibition [2] | inhibition [3] | inhibition [13] | inhibition [14] | inhibition [15] | inhibition [16] | inhibition [17] | inhibition [18] | Structure (SMILES) | inhibition of growth at 10 µM (IGROV-1) [%] | inhibition (A-375 [4]) | IC50 [5] [µM] | Activity (A-375 [6]) | Activity (A-375 [7]) [%] | Activity (A-375 [8]) [%] | Activity (A-375 [9]) [%] | Activity (A-375 [10]) [%] | Activity (A-375 [11]) | Activity (A-375 [12]) | further results
1 | 0.25 | Dose-dependent effect | inactive | Dose-dependent effect | Dose-dependent effect | Dose-dependent effect | Active | Active | Active | Active | C=CCn1c(SCC(=O)Nc2ccc(/C(C)=N\O)cc2)nnc1-c1cc(-c2ccc(Cl)cc2)nc2ccccc12 | 100 | Dose-dependent effect | 11.3 | Dose-dependent effect | 14.9 | 61.1 | 21.4 | 15.7 | Dose-dependent effect | Dose-dependent effect | IC50 [19]: 17 µM; IC50 [20]: 47 µM
2 | 0.32 | Dose-dependent effect | inactive | Dose-dependent effect | Dose-dependent effect | Dose-dependent effect | Active | Active | Active | Active | C=CCn1c(SCC(=O)Nc2ccc(/C(C)=N\O)cc2)nnc1-c1cc(-c2ccccc2)nc2ccccc12 | 76 | Dose-dependent effect | 1.77 | Dose-dependent effect | 14.9 | 75.4 | 12.3 | 11.2 | Dose-dependent effect | Dose-dependent effect | IC50 [19]: 4.7 µM; IC50 [20]: 7.8 µM
